Experimental data collected from several papers.
Compare with care: the assays were run in different laboratories.
Target: Maternal embryonic leucine zipper kinase (MELK, Homo sapiens, UniProt Q14680)

O=[N+]([O-])c1cccc2[nH]c(CNc3nc(N4CCOCC4)nc4c3ncn4-c3ccsc3)nc12  binding vs control (binding; competition with immobilised ligand; 10 µM): 47%
CN(c1ncccc1CNc1nc(Nc2ccc3c(c2)CC(=O)N3)ncc1C(F)(F)F)S(C)(=O)=O  inhibition (enzyme activity; inhibitor; 1 µM): 90.4%
O=C1Nc2ccc(Cl)cc2C1=Cc1cc(Cl)c(O)c(Cl)c1  remaining signal (cell-free assay; 0.5 µM): 83.6%
CN(C)CC#Cc1ccc(OCCCc2sc(N3CCc4cccc(C(=O)Nc5nc6ccccc6s5)c4C3)nc2C(=O)O)c(F)c1  remaining binding (cell-free assay; competition with immobilised ligand; 1 µM): 78%
COc1ccc(COc2ccc(Cc3cnc(N)nc3N)cc2OC)cc1  remaining signal (cell-free assay; 0.5 µM): 102%
COc1cc2ncnc(Nc3ccc(Oc4ccccc4)c(C)c3C)c2cc1OC  inhibition (enzyme activity; inhibitor; 1 µM): 10%
FC(F)(F)Oc1cccc(-c2cnc3ccc(-c4ccncc4)nn23)c1  activity vs control (enzyme activity; inhibitor; radiometric; 5 µM): 77%
Cc1cc(NC(=O)c2cccc3cc(-c4cccc5[nH]nc(N)c45)ccc23)ccc1F  activity vs control (enzyme activity; inhibitor; 0.1 µM): 93%
CCOC(=O)c1cc2cc(-c3cc(C(=O)NCc4ccc(C(=O)O)cc4)nn3C)ccc2[nH]1  remaining binding (cell-free assay; competition with immobilised ligand; 0.1 µM): 100%
CNC(=O)c1cc(Oc2ccc(NC(=O)Nc3ccc(Cl)c(C(F)(F)F)c3)cc2)ccn1  inhibition (enzyme activity; inhibitor; 10 µM): 13%
CCN1CCN(Cc2ccc(NC(=O)c3ccc(C)c(/C=C/c4cnc5[nH]ccc5c4OC)c3)cc2C(F)(F)F)CC1  inhibition (target engagement in cells; inhibitor; chemoproteomics; A-375; 50 nM): -10.4%
CC(C)(O)[C@H]1CC[C@H](Nc2ccc3ncc(-c4cccc(C(F)(F)F)c4)n3n2)CC1  remaining activity (enzyme activity; inhibitor; 1 µM): 86.3%
CC(C)(C)c1nc(-c2cccc(NS(=O)(=O)c3c(F)cccc3F)c2F)c(-c2ccnc(N)n2)s1  remaining activity (enzyme activity; inhibitor; radiometric; 1 µM): 27%
CCCS(=O)(=O)Nc1ccc(F)c(C(=O)c2c[nH]c3ncc(-c4ccc(Cl)cc4)cc23)c1F  inhibition (enzyme activity; inhibitor; 1 µM): < 10%
Cc1ccc(Nc2nccc(N(C)c3ccc4c(C)n(C)nc4c3)n2)cc1S(N)(=O)=O  inhibition (enzyme activity; inhibitor; 10 µM): 16%
O=C(Nc1cnn(-c2csc(C(=O)NC3COC3)c2)c1)Nc1c(F)cccc1Cl  remaining activity (enzyme activity; inhibitor; 5 µM): 61.4%
C[C@@]1(Cc2ccc(C#N)cc2)C(=O)N(c2cc(Cl)cc(Cl)c2)c2ncc(C(=O)NC3(c4nc(C5CCC5)no4)CC3)n21  remaining binding (cell-free assay; competition with immobilised ligand; 1 µM): 89%
FC(F)c1nc2ccccc2n1-c1nc(N2CCOCC2)nc(N2CCOCC2)n1  remaining activity (enzyme activity; inhibitor; 10 µM): 91%
CN1CC(Oc2cnc(C#N)cc2-c2ccn3nc(NC(=O)C4CC4)cc3c2)C1  inhibition (enzyme activity; inhibitor; 1 µM): 10%
N#Cc1ccc(Nc2ccc3[nH]c(=O)[nH]c3c2)c(Cl)c1  remaining binding (cell-free assay; competition with immobilised ligand; 1 µM): 95%
CC(C)(C)c1nc2c3cc[nH]c(=O)c3c3cc(F)ccc3c2[nH]1  remaining signal (cell-free assay; 0.5 µM): 5.23%
CC/C(=N\NC(=O)NCc1cccc(O)c1)c1ccc(O)c(C)c1O  inhibition (enzyme activity; inhibitor; 0.1 µM): 0.7%
CCS(=O)(=O)c1cc2cc(C[C@@](O)(CC(C)(C)c3ccc(F)cc3C(N)=O)C(F)(F)F)[nH]c2cn1  remaining binding (cell-free assay; competition with immobilised ligand; 1 µM): 100%
Cc1ccc(C(=O)Nc2ccc(CN3CCN(C)CC3)c(C(F)(F)F)c2)cc1C#Cc1cnc2cccnn12  remaining activity (enzyme activity; inhibitor; 23.5 nM): 61%
CCN(CC)CCNC(=O)c1c(C)[nH]c(/C=C2\C(=O)Nc3ccc(F)cc32)c1C  inhibition (enzyme activity; inhibitor; 0.3 µM): 53%
O=C(Nc1cnn(-c2csc(C(=O)NC3COC3)c2)c1)Nc1ccccc1Cl  remaining activity (enzyme activity; inhibitor; 5 µM): 48.7%
CN(C)C(=O)Cn1cc(-c2nc([C@@](C)(c3ccc(-c4cnc(N)nc4)cc3)C3CC3)no2)cn1  remaining binding (cell-free assay; competition with immobilised ligand; 1 µM): 87%
Nc1nc(Nc2ccccc2)sc1C(=O)c1c(F)cccc1F  remaining activity (enzyme activity; inhibitor; 10 µM): 47%
C[C@H](c1cccc(C#N)c1)n1cc(Cl)cc(C(N)=O)c1=N  remaining binding (cell-free assay; competition with immobilised ligand; 1 µM): 74%
O=C1NC(=O)c2cc(Nc3ccc(F)cc3)c(Nc3ccc(F)cc3)cc21  remaining signal (cell-free assay; 0.5 µM): 92%
CO[C@@H](C)c1c(Nc2ccc([C@@H](N(C)C(=O)C3CCS(=O)(=O)CC3)C(F)(F)F)cc2)cnc2cc(Cl)nn12  remaining binding (cell-free assay; competition with immobilised ligand; 1 µM): 52%
COc1cc(Nc2cnc(C#N)c(O[C@H](C)CN(C)C)n2)ncc1-c1cnn(C)c1  remaining activity (enzyme activity; inhibitor; radiometric; 10 µM): 62%
